Results reported in paper PMC4618194 (Nature chemical biology, 2015).
Each block holds one compound with its values, some of them ahead of it.

Columns and labels:
HIF-1α = experiment: Hypoxia-induced HIF-1α accumulation; type: cell-based, human; settings: HEK-293 cells, 3.5 h hypoxia; 2 μM
How it was run: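 HEK-293 cells, 15,000/well, grown 48 h. Medium then swapped for medium pre-equilibrated overnight at 1% or atmospheric O2. Compounds, 100 μM CoCl2 or 2 μM myxothiazol were pre-equilibrated 1 h in that medium and added at the switch. 3.5 h at 1% O2. Cells rinsed in ice-cold PBS, lysed in Laemmli buffer, frozen −80°C. n = 3 biological replicates; one-way ANOVA.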

site IIIQo = settings: cited from earlier work
[1] = Mitochondrial respiration; type: biochemical, rat
How it was run: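 Seahorse XF24 with 0.5–6 μg rat muscle mitochondrial protein per well, in MAS buffer with 0.3% BSA. Substrate: 5 mM succinate + 4 μM rotenone. State 2 measured with and without compound, then 5 mM ADP (state 3), then 1 μg/ml oligomycin (state 4o). Each compound tested at least three times per substrate.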

[2] = biological target: site IIIQo of mitochondrial complex III (Rattus norvegicus, UniProt P00159+P20788); experiment: Endpoint H2O2 production assays; type: biochemical; settings: dose-response in two ΔΨm and six H2O2 endpoint assays
How it was run: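 Freshly isolated rat skeletal-muscle mitochondria, H2O2 read by Amplex UltraRed/HRP fluorescence. Site conditions: IIIQo, 0.5 or 5 mM succinate + 4 μM rotenone + 2.5 μM antimycin A; IQ, 5 mM succinate; IIF, 0.1 mM succinate + rotenone, antimycin A, 2 μM myxothiazol. Other assays: IF/matrix DH, glycerol phosphate (mGPDH), and two ΔΨm assays. 30-min endpoints normalised to DMSO and inhibitor controls, as % change.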

[3] = cited from earlier work
site IQ = settings: without affecting energy metabolism; cited from earlier work

SMILES: CO/C(=C/C(N)=O)[C@H](C)[C@H](/C=C/c1csc(-c2csc([C@@H](C)/C=C/C=C/C(C)C)n2)n1)OC [myxothiazol]
Effect on HIF-1α stabilization (HIF-1α): prevented HIF-1α stabilization
HIF-1α induction during hypoxia (site IIIQo): blocked
ROS production during hypoxia (site IIIQo): decreased
Effect on mitochondrial respiration ([1]; 0.08 μM (5x IC50 against site IIIQo), succinate and rotenone): potent effect

SMILES: CCCCCC[C@H]1C(=O)O[C@H](C)[C@H](NC(=O)c2cccc(NC=O)c2O)C(=O)O[C@@H](C)[C@@H]1OC(=O)CC(C)C [antimycin A]
HIF-1α induction during hypoxia (site IIIQo): increased
ROS production during hypoxia (site IIIQo): increased

Selectivity for site IIIQo superoxide production [2]: not selective
SMILES: C/C1=C\C[C@]2(C)C(=O)C(O)=C([C@H](C)CO)[C@H]2C/C=C(\C)[C@@H](O)CC/C(C)=C/CC1 [Terpestacin]
Site IIIQo ROS production and hypoxic signaling (site IIIQo; without altering basal respiration): inhibited
Effect on mitochondrial respiration / oxidative phosphorylation ([1]; 10 – 30 μM, succinate plus rotenone): evidence of uncoupling and inhibition of oxidative phosphorylation
Effect on mitochondrial polarization [3]: depolarizes

SMILES: O=[N+]([O-])c1ccc(Oc2ccc(S(=O)(=O)NC3CCCCC3)cc2)cc1 [CN-POBS]
Electron leak to O2 at site IQ (site IQ): suppresses
